Experimental data taken from PubChem BioAssay.
Activity calls are given as the source filed them.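 How the source made its calls, unless noted: active means viability at or below 10% of carrier control in both of two separate runs; inconclusive means viability at or below 10% in only one of the two runs; inactive means the rest.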

Assays:
[1] = reducers of endogenous Her2 protein level, primary screen, SKBR3 breast tumor cells, AlphaScreen, ATP viability (AID 461;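 active means Her2 level under about 52% in both replicate screens, with viability over 70% of control, limit read from the data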;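 on Her2 level: lower value means less Her2 protein in the cells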;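 on viability: percent of carrier control wells set as 100% viability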); details: 18-24 h, measured here: SKBR3 viability, ATP luminescence, at 10 µM
[2] = molecular target: Receptor tyrosine-protein kinase erbB-2 (Homo sapiens) (UniProt P04626); assay: as above; details: 18-24 h, at 10 µM, stronger effect = lower value
[3] = SK-BR-3 cell growth inhibitors, pilot screen, 24 h, human (AID 572); details: SK-BR-3 viability, CellTiter-Glo luminescence, at 10 µM, stronger effect = lower value;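 further: compound exposure lasted between 18 and 24 h rather than exactly 24 h; 100% = carrier-treated control wells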
[4] = HUVEC growth inhibition – cell-based, human, primary screen (AID 575;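 active means viability at or below 30% in both replicate assays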;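 further: 100% = median of untreated cell wells with 0.1% DMSO on each plate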); details: HUVEC proliferation, CellTiter-Glo luminescence, 72 h; at 10 µM; stronger effect = lower value
In short: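 Timing: 72 h treatment at 37 °C; material: HUVEC primary cells; technique: CellTiter-Glo luminescence measuring cellular ATP; controls: vehicle and MePR control wells; measure: percent of median DMSO-control luminescence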

[5] = growth inhibitors of H69AR lung tumor, primary screen, human, duplicate replicates (AID 580;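 active means viability at or under a set limit in both replicates, limit being median viability minus 3 SD, cut at about 48% in these data, passing the limit was not always enough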;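 further: 100% = mean luminescence of untreated wells and 0% = no signal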); details: H69AR lung tumor cells viability, ATP luminescence, 72 h; at 10 µM; stronger effect = lower value
[6] = reversal of MRP1-mediated doxorubicin resistance, pilot screen, H69AR cells, doxorubicin co-treatment (AID 601;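 active means viability loss from added drug above about 55%, and viability with drug at most 40%, in both replicates, limit read from the data, passing the limit was not always enough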); details: CellTiter-Glo, 72 h, at 10 µM; for differential viability (reversal): stronger effect = higher value
[7] = 384-well plate pilot, post-Golgi transport modulator project, inhibition of yeast transport mutant growth (AID 636; in the data active means inhibition above about 31%); details: absorbance 615 nm, about 18 h, stronger effect = higher value
[8] = growth suppression of yeast trafficking mutant, preliminary HTS, modulators of trafficking downstream of Golgi apparatus project, 1536-format plate, OD 615 nm (AID 637; in the data active means inhibition above about 30%); details: yeast transport mutant growth, absorbance 615 nm, 18 h; stronger effect = higher value
[9] = H69AR cells + 2 uM doxorubicin, measured here: viability with 2 uM doxorubicin, stronger effect = lower value
[10] = H69AR cells, compound alone cytotoxicity

Receptor tyrosine-protein kinase erbB-2 (Homo sapiens), sequence (P04626 whole entry, looked up): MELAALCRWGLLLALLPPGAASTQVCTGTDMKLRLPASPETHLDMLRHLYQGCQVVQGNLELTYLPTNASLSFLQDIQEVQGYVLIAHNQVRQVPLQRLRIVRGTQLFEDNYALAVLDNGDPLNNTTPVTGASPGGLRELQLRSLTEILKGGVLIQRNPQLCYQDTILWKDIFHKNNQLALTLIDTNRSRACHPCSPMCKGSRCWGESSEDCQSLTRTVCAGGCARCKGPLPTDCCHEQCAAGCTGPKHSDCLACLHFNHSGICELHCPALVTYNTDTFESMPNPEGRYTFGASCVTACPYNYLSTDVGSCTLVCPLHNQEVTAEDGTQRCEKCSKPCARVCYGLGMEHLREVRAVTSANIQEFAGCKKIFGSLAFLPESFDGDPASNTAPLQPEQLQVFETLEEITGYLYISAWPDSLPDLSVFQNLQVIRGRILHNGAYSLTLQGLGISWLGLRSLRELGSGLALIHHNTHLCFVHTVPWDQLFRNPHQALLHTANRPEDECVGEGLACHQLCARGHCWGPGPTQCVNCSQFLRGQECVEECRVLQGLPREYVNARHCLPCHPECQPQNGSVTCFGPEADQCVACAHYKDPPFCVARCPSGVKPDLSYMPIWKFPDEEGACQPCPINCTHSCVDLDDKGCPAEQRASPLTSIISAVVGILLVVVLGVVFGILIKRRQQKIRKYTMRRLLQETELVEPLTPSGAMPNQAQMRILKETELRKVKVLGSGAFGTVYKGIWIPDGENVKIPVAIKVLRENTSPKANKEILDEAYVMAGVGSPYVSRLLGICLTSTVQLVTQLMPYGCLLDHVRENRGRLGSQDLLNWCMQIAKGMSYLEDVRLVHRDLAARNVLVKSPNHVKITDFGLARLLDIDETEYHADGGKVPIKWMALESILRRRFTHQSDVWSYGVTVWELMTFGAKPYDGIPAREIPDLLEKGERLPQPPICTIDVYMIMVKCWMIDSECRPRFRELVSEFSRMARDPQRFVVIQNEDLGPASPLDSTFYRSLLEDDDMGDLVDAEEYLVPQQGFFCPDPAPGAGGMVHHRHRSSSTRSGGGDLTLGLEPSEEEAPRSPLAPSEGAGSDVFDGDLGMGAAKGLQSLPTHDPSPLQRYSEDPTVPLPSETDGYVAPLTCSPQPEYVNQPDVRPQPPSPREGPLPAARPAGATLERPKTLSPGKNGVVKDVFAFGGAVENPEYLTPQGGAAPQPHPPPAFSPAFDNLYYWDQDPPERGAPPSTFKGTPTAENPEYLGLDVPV

SMILES	viability [1] [%]	Her2 level [2]	viability [3]	viability [4]	viability [5]	differential viability (reversal) ([6]; H69AR cells + 2 uM doxorubicin)	viability [6, 9] [%]	viability [6, 10] [%]	inhibition [7]	inhibition [8]
CCCC(=O)Nc1ccc(OCC(O)CNC(C)C)c(C(C)=O)c1 (centres undefined)	100	121% (inactive)	100% (inactive)	115% (inactive)	101% (inactive)	-0.95% (inactive)	102	101	–	–
C[N+]12CCC(CC1)C(OC(=O)C(O)(c1ccccc1)c1ccccc1)C2 (centres undefined)	97.5	96.5% (inactive)	97.5% (inactive)	100% (inactive)	90.7% (inactive)	11.9% (inactive)	78.7	90.7	–	–
CN(C)S(=O)(=O)NC(c1ccccc1)c1ccccc1	93	97% (inactive)	93% (inactive)	105% (inactive)	105% (inactive)	15.6% (inactive)	88.9	105	-8% (inactive)	-2.38% (inactive)
CC(C[N+](C)(C)C)OC(N)=O (centres undefined)	101	114% (inactive)	101% (inactive)	97.5% (inactive)	99.4% (inactive)	1.13% (inactive)	98.3	99.4	–	–
CCc1ccccc1NC(=O)CSc1ncn[nH]1	101	124% (inactive)	101% (inactive)	97.9% (inactive)	103% (inactive)	8.47% (inactive)	94	103	-1.82% (inactive)	-6.33% (inactive)
CC(C)CNS(=O)(=O)c1ccc(OCC(=O)Nc2ccc3c(c2)OCO3)c(Cl)c1	89.5	66% (inactive)	89.5% (inactive)	58.6% (inactive)	66.7% (inactive)	-2.31% (inactive)	69	66.7	-5.39% (inactive)	-0.67% (inactive)
Cc1ccc(Cn2c(NCCc3ccccc3)nc3c2c(=O)n(C)c(=O)n3C)cc1	82.5	75% (inactive)	82.5% (inactive)	73.5% (inactive)	91.9% (inactive)	3.77% (inactive)	88.1	91.9	-10% (inactive)	-2.7% (inactive)
CCOC(=O)c1cnn(-c2cc(C)c3cc(C)cc(C)c3n2)c1N	88.5	104% (inactive)	88.5% (inactive)	95.5% (inactive)	82.5% (inactive)	-2.12% (inactive)	84.6	82.5	1.82% (inactive)	-8.89% (inactive)
O=C(NC1CCCCC1)c1cc2nc(-c3ccco3)cc(C(F)(F)F)n2n1	81.5	93% (inactive)	81.5% (inactive)	106% (inactive)	80.2% (inactive)	-2.98% (inactive)	83.2	80.2	-2.08% (inactive)	2.79% (inactive)
Cn1cccc1-c1cc(C(=O)O)[nH]n1	129	110% (inactive)	129% (inactive)	106% (inactive)	93.8% (inactive)	-7.12% (inactive)	101	93.8	-4.61% (inactive)	1.64% (inactive)
Cc1cccc(C)c1NC(=O)CC(NCc1ccco1)C(=O)O (centres undefined)	116	85% (inactive)	116% (inactive)	118% (inactive)	109% (inactive)	13.5% (inactive)	95.8	109	-7.7% (inactive)	-2.67% (inactive)
COc1cc(C(=O)OCC(=O)N(C)Cc2ccccc2)cc(OC)c1OC	106	96.5% (inactive)	106% (inactive)	103% (inactive)	94.8% (inactive)	-2.6% (inactive)	97.4	94.8	-5.34% (inactive)	0.79% (inactive)
CCC1(C)Cc2c(C#N)c(N)n(-c3ccccc3)c(=O)c2CO1 (centres undefined)	100	106% (inactive)	100% (inactive)	104% (inactive)	109% (inactive)	19.4% (inactive)	89.7	109	-0.13% (inactive)	-3.64% (inactive)
Cc1cc(C)nc(N2CCCC(C(=O)Nc3nc4ccc(S(C)(=O)=O)cc4s3)C2)n1 (centres undefined)	80.5	90% (inactive)	80.5% (inactive)	79.5% (inactive)	83.7% (inactive)	-9.45% (inactive)	93.2	83.7	0% (inactive)	10.8% (inactive)
CC1NC(=O)NC1CCCCCC(=O)NCCc1ccccc1 (centres undefined)	112	80% (inactive)	112% (inactive)	90.4% (inactive)	93.3% (inactive)	7.38% (inactive)	85.9	93.3	-5.07% (inactive)	0.79% (inactive)
CCN(CC)CCN1C(=O)Cn2c(C)c(C)c3cccc1c32	108	92.5% (inactive)	108% (inactive)	95.7% (inactive)	84.6% (inactive)	-1.94% (inactive)	86.5	84.6	-7.47% (inactive)	-1.75% (inactive)

SMILES	viability [1] [%]	Her2 level [2]	viability [3]	viability [4]	viability [5]	differential viability (reversal) ([6]; H69AR cells + 2 uM doxorubicin)	viability [6, 9] [%]	viability [6, 10] [%]	inhibition [7]	inhibition [8]
Cc1cc(C)cc(NC(=O)C2CCCN(S(=O)(=O)c3cnc[nH]3)C2)c1 (centres undefined)	99	96% (inactive)	99% (inactive)	92.5% (inactive)	88.6% (inactive)	-1.48% (inactive)	90.1	88.6	-4.27% (inactive)	0.67% (inactive)
CCCC(=O)Nc1nnc(CC(=O)OCC)s1	111	108% (inactive)	111% (inactive)	113% (inactive)	88.1% (inactive)	-0.96% (inactive)	89	88.1	-2.21% (inactive)	-7.14% (inactive)
O=C(NC1CCCC1)c1ccc2nc[nH]c2c1	93.5	94.5% (inactive)	93.5% (inactive)	103% (inactive)	91.2% (inactive)	9.56% (inactive)	81.7	91.2	-6.23% (inactive)	-0.79% (inactive)
Cc1ccc(C(=O)NCc2ccc3c(c2)OCO3)cc1S(=O)(=O)N1CCCCC1	91.5	100% (inactive)	91.5% (inactive)	96.6% (inactive)	96.2% (inactive)	-2.33% (inactive)	98.5	96.2	-3.2% (inactive)	-7.14% (inactive)
C=CCNS(=O)(=O)c1ccc2nsnc2c1	102	109% (inactive)	102% (inactive)	87.8% (inactive)	100% (inactive)	-1.67% (inactive)	102	100	0.27% (inactive)	-2.1% (inactive)
COc1c(Br)cc2c(C)c(C(=O)O)oc2c1Br	104	102% (inactive)	104% (inactive)	84.2% (inactive)	94.2% (inactive)	4.95% (inactive)	89.3	94.2	1.82% (inactive)	-4.59% (inactive)
Cc1nc2ccc(NC(=O)N3CCC(c4ccccc4)C3)cc2nc1C (centres undefined)	101	93.5% (inactive)	101% (inactive)	57.7% (inactive)	74.8% (inactive)	9.41% (inactive)	65.4	74.8	-4.21% (inactive)	-1.43% (inactive)
Nc1cc(-c2ccccc2)ccc1O	100	70.5% (inactive)	100% (inactive)	86.3% (inactive)	73% (inactive)	12% (inactive)	60.9	73	-7.16% (inactive)	8.33% (inactive)
COc1cccc(OC)c1OCCNCCO	126	98% (inactive)	126% (inactive)	85.7% (inactive)	96% (inactive)	11.2% (inactive)	84.8	96	-1.82% (inactive)	0.33% (inactive)
CCOC(=O)C1CCN(C(=O)C2CCN(S(=O)(=O)c3cc(Cl)ccc3Cl)CC2)CC1	92	91% (inactive)	92% (inactive)	115% (inactive)	89.4% (inactive)	20.7% (inactive)	68.7	89.4	-5.07% (inactive)	0.48% (inactive)
CCn1c(C(=O)N2CCC(C(=O)NCc3ccc4c(c3)OCO4)CC2)cc2sccc21	89	77.5% (inactive)	89% (inactive)	96.7% (inactive)	89.6% (inactive)	4.37% (inactive)	85.3	89.6	-2.93% (inactive)	1.64% (inactive)
O=C1c2ccccc2C(O)(Cc2ccccc2)N1Cc1ccco1 (centres undefined)	88.5	104% (inactive)	88.5% (inactive)	89% (inactive)	95.7% (inactive)	10.1% (inactive)	85.6	95.7	-2.37% (inactive)	-9.19% (inactive)
CCCC(=O)N1c2ccccc2NC2=C(C(=O)CCC2)C1c1ccc(F)cc1 (centres undefined)	98.5	78% (inactive)	98.5% (inactive)	96.9% (inactive)	91.6% (inactive)	-0.1% (inactive)	91.7	91.6	-0.14% (inactive)	3.81% (inactive)
O=C(OCC(=O)N1CCCC1)c1ccccc1OCc1ccccc1	96	79.5% (inactive)	96% (inactive)	73.2% (inactive)	99.4% (inactive)	11.1% (inactive)	88.3	99.4	-7.7% (inactive)	1.31% (inactive)
CCOC(=O)N1CCN(C(=O)CCc2ccc(S(=O)(=O)NCCc3ccccc3)cc2)CC1	89.5	102% (inactive)	89.5% (inactive)	87.2% (inactive)	101% (inactive)	17.6% (inactive)	83.1	101	-0.13% (inactive)	-4% (inactive)
O=C(Nc1ccc2c(c1)OCCO2)C1CCCN(S(=O)(=O)c2cnc[nH]2)C1 (centres undefined)	82.5	111% (inactive)	82.5% (inactive)	100% (inactive)	94.7% (inactive)	8.45% (inactive)	86.2	94.7	-3.2% (inactive)	-3.93% (inactive)
